# Screening results (PubChem)
# ANO1 activ: activates or potentiates the mouse TMEM16A chloride channel | actives 0.3% (n = 340,000) | HEK293 TMEM16A/YFP-H148Q/I152L, iodide quench fluorescence; stronger effect = lower value | Q8BHY3 | B-score at 10 µM;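 active means fluorescence-ratio B-score plate-corrected deviation score at least 3 library SD below zero, with starting fluorescence score within 5 deviations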;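 further: channel opened by trigger with iodide after compound preincubation; score built on the fluorescence ratio of max minus min over baseline; more negative score means more quench and so TMEM16A activation or potentiation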
# Target sequence (Q8BHY3 whole entry, looked up): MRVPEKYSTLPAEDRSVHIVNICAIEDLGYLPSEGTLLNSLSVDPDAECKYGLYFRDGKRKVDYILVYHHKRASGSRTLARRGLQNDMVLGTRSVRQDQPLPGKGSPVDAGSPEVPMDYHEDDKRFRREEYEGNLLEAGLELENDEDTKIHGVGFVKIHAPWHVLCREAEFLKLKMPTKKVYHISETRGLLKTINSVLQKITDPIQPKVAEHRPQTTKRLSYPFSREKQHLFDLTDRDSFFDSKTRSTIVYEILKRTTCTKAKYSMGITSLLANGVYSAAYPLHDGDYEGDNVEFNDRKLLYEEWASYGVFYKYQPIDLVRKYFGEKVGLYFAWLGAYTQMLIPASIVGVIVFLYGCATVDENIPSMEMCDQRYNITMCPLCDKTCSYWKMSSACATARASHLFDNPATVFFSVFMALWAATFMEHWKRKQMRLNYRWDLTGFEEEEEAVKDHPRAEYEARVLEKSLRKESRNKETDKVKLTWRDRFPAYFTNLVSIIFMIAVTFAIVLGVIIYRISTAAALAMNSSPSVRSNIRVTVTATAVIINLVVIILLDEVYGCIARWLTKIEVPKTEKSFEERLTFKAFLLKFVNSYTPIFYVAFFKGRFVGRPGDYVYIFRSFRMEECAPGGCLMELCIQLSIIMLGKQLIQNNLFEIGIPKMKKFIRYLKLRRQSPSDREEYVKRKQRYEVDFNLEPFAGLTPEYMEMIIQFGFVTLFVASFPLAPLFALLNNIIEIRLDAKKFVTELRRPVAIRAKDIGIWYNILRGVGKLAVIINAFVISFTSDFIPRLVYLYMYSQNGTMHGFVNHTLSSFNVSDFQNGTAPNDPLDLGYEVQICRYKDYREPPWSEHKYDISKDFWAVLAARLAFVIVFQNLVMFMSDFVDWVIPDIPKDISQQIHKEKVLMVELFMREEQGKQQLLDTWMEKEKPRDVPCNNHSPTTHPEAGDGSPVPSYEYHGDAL
# UPR CHOP act: apoptotic UPR (CHOP) activation; CHO-CHOP luciferase reporter, luminescence; percent of tunicamycin response over DMSO baseline; activation, % at 10 µM; actives 0.34% (n = 330,000); AID 449763;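 active means at 10 µM dose, activation of 40% or more, normalized to positive control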;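 further: 100% = tunicamycin at 10 µg/mL and 0% = DMSO alone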
#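 Evaluation: % reporter activation, DMSO baseline versus tunicamycin full activation; System: CHO-CHOP luciferase reporter cell line; Input: 500 cells/well; Incubation: 6 h compound treatment, 37 °C; Measured by: Steady-Glo luciferase luminescence; Dosing: one dose, 10 µM in 0.5% DMSO; Buffer or medium: F12 medium, 10% FBS; Benchmarks: positive tunicamycin 10 µg/mL, negative DMSO alone.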
# Lipid droplet: hepatic lipid droplet formation modulation. AML12 mouse hepatocytes, oleate lipid droplets, BODIPY imaging. inhibition, % at 6.5 µM. actives 0.4% (n = 240,000);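 active means lipid droplet intensity inhibited by at least 50%, with more than 500 cells counted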
#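 Material: mouse AML12 hepatocyte cell line, fixed after treatment; Timing: compound with oleate, overnight; Technique: high-content imaging of BODIPY-stained droplets and DAPI nuclei; Probe or stimulus: oleate, 100 µM final; Dosing: compound at 6.5 µM only.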
# CHOP inhibitor: inhibitors of CHOP induction in ER stress response. CHO-K1 CHOP-promoter luciferase, tunicamycin-induced, 15-18 h. inhibition, % at 10 µM. actives 3.8% (n = 220,000);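 active means compounds that reduced the stress-induced luciferase reporter signal by more than about 70% of percent inhibition, limit read from the data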;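 further: 0% = tunicamycin plus vehicle and 100% = wells without tunicamycin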
# UPR XBP1 act: adaptive UPR (XBP1) activation | CHO-XBP1 luciferase reporter, IRE1-XBP1 UPR activation, luminescence; percent of tunicamycin response, DMSO as zero | actives 0.33% (n = 330,000) | activation, % at 20 µM;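 active means versus positive control, 20 µM dose yields 30% or more activation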;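 further: 100% = tunicamycin at 10 µg/mL and 0% = DMSO only wells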
#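 Material: CHO cell line with stable XBP1 luciferase reporter; schedule: 16-18 h cell attachment at 37 °C, then 6 h compound exposure; signal: glow luminescence from Steady-Glo reagent; medium: serum-containing F12 medium, 10% FBS; benchmarks: tunicamycin 10 µg/mL and vehicle-only wells; read-out: percent activation relative to tunicamycin reference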
# TMEM16A inh: inhibitors of mouse TMEM16A calcium-activated chloride channel; Q8BHY3; HEK293 TMEM16A/YFP iodide influx fluorescence, ionomycin; normalized B-score (activity score, 25-100; higher = stronger inhibition) at 10 µM; actives 1.2% (n = 310,000);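 active means ratio plate-corrected score three or more library SD toward inhibition, starting fluorescence score within five deviations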;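 further: score derived from kinetic fluorescence span divided by baseline fluorescence per well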
# CHOP inh conf: confirmation of CHOP induction inhibitors; CHO-CHOP promoter luciferase reporter, tunicamycin-induced, luminescence; inhibition, % at 10 µM; shares compounds with CHOP inhibitor; actives 45% (n = 2,100); AID 504437;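 active means mean of three repeat readings of reporter signal inhibition above a set limit, cut at about 70% in these data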;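 further: 0% = tunicamycin plus vehicle and 100% = wells lacking tunicamycin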
# The depositor's hits bear a star; i = inactive; nt = not tested or not shown. This is a sample that favours compounds with a hit; in the whole collection about 4.2% have one here.
SMILES,ANO1 activ,UPR CHOP act,Lipid droplet,CHOP inhibitor,UPR XBP1 act,TMEM16A inh,CHOP inh conf
CCC1CCc2c(c3ccccc3[nH]c2=O)O1 (stereo not given),i,-3,nt,12,2,i,nt
O=C(COC(=O)c1ccc(O)cc1O)NC(=O)Cc1ccccc1,i,nt,nt,nt,nt,nt,nt
COc1cc(OC)cc(C(=O)NNC(=O)C(CCC(N)=O)NS(=O)(=O)c2ccc(Cl)cc2)c1 (stereo not given),i,nt,nt,nt,nt,nt,nt
COc1ccc(NC(=O)Nc2nnc(-c3ccccc3SCc3ccccc3)s2)cc1,i,0,-4,98*,5,i,27
O=C(C[C@H]1C/C=C\CC[C@@H](Cc2ccc(F)cc2)C(=O)OC[C@H]2CCCN2C1=O)NCCO,i,2,nt,nt,-1,nt,nt
COc1ccc(NC(=S)NC2CCCCC2)cn1,i,2,1,-23,0,i,nt
CC1(c2ccc(OC(F)F)cc2)NC(=O)N(/N=C/c2c(O)ccc3ccccc23)C1=O (stereo not given),-4.7*,-2,3,101*,-2,i,96*
Cc1noc(C)c1NC(=O)N(C)C[C@H]1Oc2ccc(NS(=O)(=O)c3cccs3)cc2C(=O)N([C@H](C)CO)C[C@@H]1C,i,0,nt,nt,2,nt,nt
O=C(O)c1ccc(N=NN2CCCCCC2)cc1,i,0,-1,-10,-1,i,nt
O=C1CC(c2ccccc2)CC(O)=C1C=Nc1cccc(Cl)c1 (stereo not given),i,34,-8,102*,10,i,76*
BrC(=C\c1ccccc1)/C=N/n1cnnc1,i,nt,-12,106*,nt,nt,-22
O=C(NC(=S)NC1CCCC1)c1ccccc1,i,5,-8,nt,-3,i,nt
Cn1c(O)c(N=NC(=O)c2ccco2)c2ccccc21,i,2,2,1,-5,i,nt
CC(CCCN(C)C)C(Cc1ccccc1)c1ccccc1 (stereo not given),i,1,nt,nt,0,i,nt
Clc1cccc(NCc2nnc(SCc3ccccc3Cl)o2)c1,i,-2,5,68,4,i,nt
CN1CCc2c(sc(NC(=O)c3cc4cc([N+](=O)[O-])ccc4s3)c2C(N)=O)C1,nt,nt,-14,101*,nt,nt,132*
CCOC(=O)N1CCN(S(=O)(=O)N2CCCC(C(=O)NCCCN3CC(C)CC(C)C3)C2)CC1 (stereo not given),i,0,-1,nt,-1,i,nt
COc1ccc(O)c(C(=O)CC(=O)c2ccc(F)cc2)c1,i,3,9,103*,-4,i,68
CCC(C)Sc1nc2c(c(=O)[nH]c(=O)n2C)n1Cc1ccc(Cl)cc1 (stereo not given),i,-1,nt,98*,6,i,103*
COc1ccc(CCNC(=O)COC(=O)/C=C/c2cc(OC)c(OC)c(OC)c2)cc1OC,i,-2,31,38,1,i,nt
O=S1(=O)C=C(Sc2nc3ccccc3s2)c2ccccc21,nt,-11,-30,nt,-4,i,115*
O=C(NC1CCCCC1)C(c1ccc(F)cc1)N(Cc1ccccc1)C(=O)CN1C(=O)c2ccccc2S1(=O)=O (stereo not given),i,6,-1,109*,23,i,80*
O=C(Nc1ccc2c(c1)Cc1ccccc1-2)c1cc2ccccc2o1,i,1,nt,nt,0,i,nt
COc1ccccc1C1C(C(C)=O)=C(O)C(=O)N1c1ccc(O)cc1 (stereo not given),i,1,-3,nt,-3,i,nt
CCC(C)(C)c1ccc(Oc2ccc(N)cc2)cc1,i,nt,2,108*,nt,nt,125*
SMILES,ANO1 activ,UPR CHOP act,Lipid droplet,CHOP inhibitor,UPR XBP1 act,TMEM16A inh,CHOP inh conf
Cc1ccc2nc(NC(=O)Cc3cccs3)sc2c1,i,3,-9,-8,4,i,nt
O=C(NC(c1ccccc1)c1cc(Cl)c2cccnc2c1O)c1cccnc1 (stereo not given),nt,13,-2,104*,4,i,104*
Cn1cc(S(=O)(=O)N2CCCC2)cc1C(=O)NCCc1ccccc1,i,1,-1,nt,2,i,nt
COc1ccc(C(=O)NNC(=O)c2ccncc2)cc1[N+](=O)[O-],i,-1,26,nt,-5,i,nt
Cn1c(=O)c2ncn(CC(=O)Nc3nc(-c4ccc(Cl)cc4)cs3)c2n(C)c1=O,i,2,-7,100*,0,i,61
Cc1ccccc1NC(=O)/C=C/c1ccc([N+](=O)[O-])s1,i,nt,9,102*,nt,i,79*
COC(=O)CSc1nc(C(C)C)nc2ccccc12,i,-1,nt,-1,0,i,nt
S=C1CC2CCCC(C2)N1 (stereo not given),i,nt,nt,nt,nt,nt,nt
Nc1c(S(=O)(=O)c2cccc(Cl)c2)c2nc3ccccc3nc2n1/N=C/c1ccc(O)c(O)c1,nt,16,nt,107*,12,i,103*
Cn1c(=O)n(CCOc2ccc(Cl)cc2Cl)c2ccccc21,i,1,6,98*,0,i,71*
COC(=O)c1cccc(NC(=O)NC23CC4CC(CC(C4)C2)C3)c1,i,0,21,101*,1,i,-42
CCOC(=O)c1sc(NC(=O)CSc2n[nH]c(-c3ccccc3)n2)c(C#N)c1C,i,-1,4,44,-3,100*,nt
CCOC(=O)N=Nc1c2ccccc2c2nc3no[nH]c3nc12,i,-4,-17,105*,-6,nt,112*
CC(=O)Nc1ccc(NC2=C/C(=N/S(=O)(=O)c3cccs3)c3ccccc3C2=O)cc1,i,2,-20,107*,-4,i,-42
O=C(C[n+]1cn(C(F)F)c2ccccc21)c1ccc(Br)cc1,i,-2,8,101*,1,i,15
O=C(c1ccc(N2CCN(C(=O)c3cccc(F)c3)CC2)cc1)c1cccc(F)c1,i,-1,-7,nt,-6,i,nt
Cc1ccc(S(=O)(=O)N2CCN(C(=O)CN3C(=O)c4ccccc4C3=O)CC2)c(C)c1,i,2,nt,nt,-2,nt,nt
